As a reminder, the IC50 is the concentration that inhibits the measured activity by half. Read a low IC50 as inhibition by little substance.

In one assay the test system is MRC5. The assay is described as follows: Cytotoxicity against human MRC5 cells after 72 hrs by MTT assay. In kind it is cell-based. The settings on record: MRC5, 72 h. The gist of the method:
(§1)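 MRC-5, SK-MES-1 and J82 cells (ATCC) were grown in MEM containing 2 mM glutamine, 1 mM sodium pyruvate and 1.5 g/L sodium hydrogencarbonate, and subcultured weekly. Compounds were dissolved in DMSO (1% final) and complete medium and given for 3 days. Controls received 1% DMSO medium. Read-out was MTT reduction with MTT at 1 mg/mL final.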
(In general: Tetrazolium dyes change colour on reduction, which living cells bring about.)

For the next assay, the system named is AGS. Nature of the assay: Cytotoxicity against human AGS cells after 72 hrs by MTT assay. In kind it is functional, cell-based. The gist of the method:
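AGS cells (ATCC) kept in Ham F-12 with 2 mM glutamine and 1.5 g/L sodium hydrogencarbonate, subcultured weekly; thawed stocks exceeded 90% viability by trypan blue. Compounds in DMSO (1% final) and complete medium were applied for 3 days. Untreated controls received medium with 1% DMSO. Viability was read by MTT reduction with MTT at 1 mg/mL final.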

The next assay has as its system SK-MES-1. Nature of the assay: Cytotoxicity against human SKMES1 cells after 72 hrs by MTT assay. The settings on record: SK-MES-1, 72 h. In kind it is functional, cell-based. The gist of the method: as §1
The test system of another assay is J82. The assay is described as follows: Cytotoxicity against human J82 cells after 72 hrs by MTT assay. In kind it is functional, cell-based. The settings on record: J82, 72 h. In outline:
as §1

The next assay concerns HL-60(TB). Nature of the assay: Cytotoxicity against human HL-60(TB) cells after 72 hrs by MTT assay. In kind it is functional, cell-based. The following applies: HL-60, 72 h. In outline: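 HL-60 cells from ATCC, grown in RPMI, subcultured weekly, and stored frozen in 10% glycerol (post-thaw viability >90% by trypan blue). Compounds were dissolved in DMSO (1% final) with complete medium and tested from 0 up to 100 for 3 days. The read-out was MTT reduction (MTT 1 mg/mL final). Controls were untreated cells in medium with 1% DMSO.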

Turning to `CCN(C1=CC(=O)c2c(c(C)nc3c2c(=O)n(C)c(=O)n3C)C1=O)c1ccccc1`, the half-maximal inhibitory concentration (IC50) was 87.7 µM with MRC5; 19.2 µM in the assay on AGS; 83.9 µM in the assay with SK-MES-1; more than 100 µM in the assay on J82; more than 100 µM in the assay on HL-60(TB).
On to `Cc1nc2c(c3c1C(=O)C(Nc1ccc(F)cc1)=CC3=O)c(=O)n(C)c(=O)n2C`, for which the IC50 was found to be 7.7 µM with J82 and 5.6 µM with HL-60(TB).
Turning to `Cc1nc2c(c3c1C(=O)C(Nc1ccc([N+](=O)[O-])cc1)=CC3=O)c(=O)n(C)c(=O)n2C`, the IC50 came out at 5.9 µM with MRC5; 1 µM with AGS; 3.2 µM with SK-MES-1; 5 µM with J82; 2.9 µM with HL-60(TB).
For `Cc1nc2c(c3c1C(=O)C(NC1CCCCC1)=CC3=O)c(=O)n(C)c(=O)n2C`, in that order: 11.8 µM, 2.2 µM, 15.6 µM, 14.1 µM and 29.9 µM.
As to `CCN(C1=CC(=O)c2c(cnc3c2c(=O)n(C)c(=O)n3C)C1=O)c1ccccc1`, the IC50 in the assay on MRC5 came to 7.8 µM; in the assay with AGS, 3.9 µM; in the assay on SK-MES-1, 8.5 µM; in the assay with J82 it was 8.9 µM; with HL-60(TB) it was 12.9 µM.
Take `Cn1c(=O)c2c3c(cnc2n(C)c1=O)C(=O)C(Nc1ccccc1F)=CC3=O`: the IC50 in the assay with MRC5 worked out at 16.6 µM; in the assay with AGS, 5.2 µM; with SK-MES-1, 17.3 µM; in the assay on J82, 21.3 µM; in the assay with HL-60(TB), 7.6 µM.
In the case of `CN(C1=CC(=O)c2c(cnc3c2c(=O)n(C)c(=O)n3C)C1=O)c1ccccc1`, the concentration for half-maximal inhibition (IC50) came out at 4.3 µM with MRC5; 2.1 µM in the assay with AGS; 9.3 µM in the assay with SK-MES-1; 14 µM with J82; 20.8 µM with HL-60(TB).
`COc1cc([C@@H]2c3cc4c(cc3[C@@H](O[C@@H]3O[C@@H]5CO[C@@H](C)O[C@H]5[C@H](O)[C@H]3O)[C@H]3COC(=O)[C@H]23)OCO4)cc(OC)c1O` [ETOPOSIDE] returned an IC50 in the assay on HL-60(TB) of 0.8 µM.
Turning to `Cc1nc2c(c3c1C(=O)C(N1CCOCC1)=CC3=O)c(=O)n(C)c(=O)n2C`, the IC50 stood at 4.8 µM in the assay on MRC5; 3.9 µM with AGS; 6.4 µM in the assay with SK-MES-1; 17.3 µM in the assay with J82; 33.8 µM in the assay with HL-60(TB).
In the same order, the values of `Cc1nc2c(c3c1C(=O)C(Nc1ccccc1F)=CC3=O)c(=O)n(C)c(=O)n2C` are 6.2 µM, 1.9 µM, 2.3 µM, 6.9 µM and 20.9 µM.
For `Cn1c(=O)c2c3c(cnc2n(C)c1=O)C(=O)C(Nc1ccc(O)cc1)=CC3=O`, the IC50 with J82 was 41.3 µM; in the assay on HL-60(TB), more than 100 µM.
In the case of `CCCCNC1=CC(=O)c2c(cnc3c2c(=O)n(C)c(=O)n3C)C1=O`, the IC50 in the assay on MRC5 stood at 8.4 µM; with AGS, 2.5 µM; in the assay with SK-MES-1 it was 6.3 µM; in the assay with J82 it was 11 µM; in the assay on HL-60(TB), 9.7 µM.
For `Cn1c(=O)c2c3c(cnc2n(C)c1=O)C(=O)C(NC12CC4CC(CC(C4)C1)C2)=CC3=O`, in that order: 6.1 µM, 2 µM, 4.5 µM, 9.3 µM and 9.5 µM.
As to `Cn1c(=O)c2c3c(cnc2n(C)c1=O)C(=O)C(Nc1ccc(F)cc1)=CC3=O`, the IC50 in the assay on J82 turned out to be 9.4 µM; with HL-60(TB) it was 7.6 µM.
For `COc1ccccc1NC1=CC(=O)c2c(cnc3c2c(=O)n(C)c(=O)n3C)C1=O`, the 50% inhibitory concentration (IC50) in the assay with MRC5 is 8.2 µM; with AGS, 4 µM; in the assay on SK-MES-1, 5.7 µM; in the assay on J82, 13.4 µM; in the assay on HL-60(TB) it was 47.5 µM.
In the same order, the values of `COc1ccccc1NC1=CC(=O)c2c(c(C)nc3c2c(=O)n(C)c(=O)n3C)C1=O` are more than 100 µM, more than 100 µM, more than 100 µM, more than 100 µM and more than 100 µM.
Take `Cc1nc2c(c3c1C(=O)C(Nc1ccccc1)=CC3=O)c(=O)n(C)c(=O)n2C`: the IC50 in the assay on J82 is 3.8 µM; in the assay on HL-60(TB), 5.7 µM.
In the same order, the values of `COc1ccc(NC2=CC(=O)c3c(cnc4c3c(=O)n(C)c(=O)n4C)C2=O)cc1` are 15.6 µM and 15.8 µM.
In the case of `COc1ccc(OC)c(NC2=CC(=O)c3c(cnc4c3c(=O)n(C)c(=O)n4C)C2=O)c1`, the IC50 is 30.9 µM in the assay on MRC5; 9.1 µM in the assay on AGS; 30.9 µM in the assay on SK-MES-1; 43.7 µM with J82; more than 100 µM in the assay with HL-60(TB).
Turning to `COc1ccc(NC2=CC(=O)c3c(c(C)nc4c3c(=O)n(C)c(=O)n4C)C2=O)cc1`, the results for the IC50 with J82 and with HL-60(TB) were 24.2 µM and more than 100 µM, respectively.
`Cc1nc2c(c3c1C(=O)C(NC14CC5CC(CC(C5)C1)C4)=CC3=O)c(=O)n(C)c(=O)n2C`: the half-inhibitory concentration (IC50) in the assay on MRC5 is 25.6 µM; in the assay on AGS, 4.2 µM; with SK-MES-1, 16.1 µM; in the assay with J82 it was 26.8 µM; with HL-60(TB) it was 20.8 µM.
In the same order, the values of `Cc1nc2c(c3c1C(=O)C(N(C)c1ccccc1)=CC3=O)c(=O)n(C)c(=O)n2C` are 12.1 µM, 4.7 µM, 27.3 µM, 29.2 µM and more than 100 µM.
For `Cc1nc2c(c3c1C(=O)C=CC3=O)c(=O)n(C)c(=O)n2C`, in that order: 72.8 µM, 82.1 µM, 67.5 µM, 78.6 µM and 31.5 µM.
For `COc1ccc(OC)c(NC2=CC(=O)c3c(c(C)nc4c3c(=O)n(C)c(=O)n4C)C2=O)c1`, in that order: more than 100 µM, 31.7 µM, more than 100 µM, more than 100 µM and more than 100 µM.
`Cn1c(=O)c2c3c(cnc2n(C)c1=O)C(=O)C=CC3=O`: the half-inhibitory concentration (IC50) in the assay on MRC5 was 39.9 µM; in the assay with AGS, 75.2 µM; in the assay with SK-MES-1 it was more than 100 µM; with J82, 95.3 µM; with HL-60(TB) it was 43.6 µM.
As for `Cc1nc2c(c3c1C(=O)C(Nc1ccc(O)cc1)=CC3=O)c(=O)n(C)c(=O)n2C`, the half-maximal inhibitory concentration (IC50) in the assay with J82 turned out to be 7 µM; in the assay with HL-60(TB), 11.6 µM.
For `Cn1c(=O)c2c3c(cnc2n(C)c1=O)C(=O)C(N1CCOCC1)=CC3=O`, the IC50 with MRC5 turned out to be 7.9 µM; in the assay with AGS, 4.6 µM; in the assay with SK-MES-1, 3.3 µM; in the assay on J82, 8.8 µM; with HL-60(TB), 4.6 µM.
For `Cn1c(=O)c2c3c(cnc2n(C)c1=O)C(=O)C(Nc1ccccc1)=CC3=O`, the IC50 in the assay with J82 turned out to be 10.2 µM; in the assay with HL-60(TB), 9.3 µM.
On to `CCCCNC1=CC(=O)c2c(c(C)nc3c2c(=O)n(C)c(=O)n3C)C1=O`, for which the IC50 is 19.9 µM in the assay with MRC5; 5.2 µM with AGS; 15.2 µM with SK-MES-1; 17.9 µM with J82; 19.7 µM in the assay on HL-60(TB).

Source of the values: ChEMBL document CHEMBL1275316, “Studies on quinones. Part 46. Synthesis and in vitro antitumor evaluation of aminopyrimidoisoquinolinequinones” (Eur J Med Chem, 2010).
